From ChEMBL document CHEMBL3352257, “In silico design of novel 2H-chromen-2-one derivatives as potent and selective MAO-B inhibitors” (Eur J Med Chem, 2015)

How the values were obtained:
Type in all cases: tissue-based
[1] = target: T1, Amine oxidase [flavin-containing] B (Rattus norvegicus, UniProt P19643); assay: Inhibition of Sprague-Dawley rat MAO-B in brain mitochondrial homogenate assessed as 4-hydroxyquinoline by spectrophotometric method
T1 sequence (P19643 whole entry): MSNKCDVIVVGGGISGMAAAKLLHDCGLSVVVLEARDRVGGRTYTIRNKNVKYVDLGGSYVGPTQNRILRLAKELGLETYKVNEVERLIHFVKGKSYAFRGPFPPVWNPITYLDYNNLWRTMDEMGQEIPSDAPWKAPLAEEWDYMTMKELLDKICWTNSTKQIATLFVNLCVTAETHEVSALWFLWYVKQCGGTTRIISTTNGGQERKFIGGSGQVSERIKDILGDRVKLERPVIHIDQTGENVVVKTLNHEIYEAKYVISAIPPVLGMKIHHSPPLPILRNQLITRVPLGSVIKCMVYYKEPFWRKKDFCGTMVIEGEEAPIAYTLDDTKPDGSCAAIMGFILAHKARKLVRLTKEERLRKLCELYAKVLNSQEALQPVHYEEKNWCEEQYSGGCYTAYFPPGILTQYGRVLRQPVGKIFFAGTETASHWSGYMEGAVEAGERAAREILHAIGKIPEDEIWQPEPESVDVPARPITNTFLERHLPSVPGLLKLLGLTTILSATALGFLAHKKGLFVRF

[2] = target: T2, Amine oxidase [flavin-containing] A (Rattus norvegicus, UniProt P21396); assay: Inhibition of Sprague-Dawley rat MAO-A in brain mitochondrial homogenate assessed as 4-hydroxyquinoline by spectrophotometric method
T2 sequence (P21396 whole entry): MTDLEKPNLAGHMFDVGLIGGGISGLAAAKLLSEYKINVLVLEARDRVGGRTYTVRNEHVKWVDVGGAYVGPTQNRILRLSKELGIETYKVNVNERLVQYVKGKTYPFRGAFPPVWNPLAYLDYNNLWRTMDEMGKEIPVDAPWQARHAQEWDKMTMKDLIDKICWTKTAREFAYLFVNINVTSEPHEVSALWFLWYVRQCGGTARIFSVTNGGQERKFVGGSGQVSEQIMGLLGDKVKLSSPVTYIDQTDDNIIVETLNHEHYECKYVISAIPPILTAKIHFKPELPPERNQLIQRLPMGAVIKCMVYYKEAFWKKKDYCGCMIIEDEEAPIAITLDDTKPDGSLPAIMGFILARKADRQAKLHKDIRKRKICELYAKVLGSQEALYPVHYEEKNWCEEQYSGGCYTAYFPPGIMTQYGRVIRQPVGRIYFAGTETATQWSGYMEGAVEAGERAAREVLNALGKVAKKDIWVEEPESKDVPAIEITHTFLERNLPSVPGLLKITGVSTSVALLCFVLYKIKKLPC
Outline: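 The MAO-A source was a crude male Sprague-Dawley rat brain mitochondrial fraction (1 mg/mL), pretreated with (-)-L-deprenyl 250 nM. Compound in DMSO (final 5% v/v) was preincubated for 5 min, then kynuramine was added at 90 μM (KM). 4-Hydroxyquinoline formation was monitored at 314 nm for 5 min.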

[3] = target: T3, MAO-A (amine oxidase [flavin-containing] A) (Rattus norvegicus, UniProt P21396); assay: Inhibition of Sprague-Dawley rat MAO-A in brain mitochondrial homogenate assessed as 4-hydroxyquinoline at 10 uM by spectrophotometric method
T3 sequence (P21396 whole entry): T2 sequence (P21396 whole entry)
Outline: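 Crude mitochondrial fraction from male Sprague-Dawley rat brain (200-250 g) was used at 1 mg/mL and pretreated with (-)-L-deprenyl 250 nM to isolate MAO-A. Compound was given at 10 μM in DMSO (final 5% v/v) with a 5 min preincubation. Kynuramine was added at 90 μM (KM), and 4-hydroxyquinoline formation was read at 314 nm for 5 min. Values are means of 2-3 independent experiments.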

Compound | IC50 [1] [nM] | IC50 [2] [nM] | inhibition at 10 µM [3] [%]
O=C(O)COc1cc(=O)oc2cc(OCc3cccc(Cl)c3)ccc12 | 31600 | – | –
O=c1cc(CCCl)c2ccc(OCc3cccc(Cl)c3)cc2o1 | 12.9 | – | 3
O=c1cc(CCN2CCCCC2)c2ccc(OCc3cccc(Cl)c3)cc2o1 | 3800 | – | 1
O=C(O)CCc1cc(=O)oc2cc(OCc3cccc(Cl)c3)ccc12 | 1200 | – | 13
NC(=O)CCc1cc(=O)oc2cc(OCc3cccc(Cl)c3)ccc12 | 15.1 | 4270 | –
N#CCCc1cc(=O)oc2cc(OCc3cccc(Cl)c3)ccc12 | 28.8 | – | 22

Continued, values first:

IC50 [1] [nM] | IC50 [2] [nM] | inhibition at 10 µM [3] [%] | Compound
31600 | – | – | CCNC(=O)Nc1cc(=O)oc2cc(OCc3cccc(Cl)c3)ccc12
100000 | – | – | O=C(O)c1cc(=O)oc2cc(OCc3cccc(Cl)c3)ccc12
7.41 | 4680 | – | O=c1cc(CCO)c2ccc(OCc3cccc(Cl)c3)cc2o1
32.4 | – | 22 | O=c1cc(CCBr)c2ccc(OCc3cccc(Cl)c3)cc2o1
49 | 95.5 | – | NC(=O)CNc1cc(=O)oc2cc(OCc3cccc(Cl)c3)ccc12
398 | 5750 | – | O=C(CCl)Nc1cc(=O)oc2cc(OCc3cccc(Cl)c3)ccc12
